In brackets after ≈: the same amount, converted by molar mass. Activity calls are given as the source filed them. No cut-off for these calls is given here. Square brackets hold non-standard residues; d marks the D form. Peptide text beside a SMILES is read from it. dPhe(4-Cl) = N[C@H](Cc1ccc(Cl)cc1)C(=O)O; d2Nal = N[C@H](Cc1ccc2ccccc2c1)C(=O)O; dCit = NC(=O)NCCC[C@@H](N)C(=O)O; d3Pal = N[C@H](Cc1cccnc1)C(=O)O
Key:
Rattus norvegicus [1] = experiment: Suppression of ovariectomized-induced increase in plasma luteinizing hormone level in po dosed Wistar Han rat measured up to 24 hrs; assay type: functional; conditions: time hrs <=24
Procedure, shortened: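 Ovariectomized rats given single oral doses, range 1 to 30 mg/kg. Plasma LH followed over time, with cetrorelix at 0.1 mg/kg sc as reference. ED50 calculated from the dose-response.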

[2] = Half life in Wistar rat at 0.5 mg/kg, iv by LC-MS/MS analysis; assay type: ADME, organism-based; conditions: in vivo
[3] = target: T1, Gonadotropin-releasing hormone receptor (Homo sapiens, UniProt P30968); experiment: Antagonist activity at human GnRH receptor expressed in CHO-K1 cells assessed as inhibition of LHRH-induced response preincubated for 20 mins followed by LHRH addition and measured after 60 mins by TR-FRET assay; assay type: cell-based
T1 sequence (P30968 whole entry): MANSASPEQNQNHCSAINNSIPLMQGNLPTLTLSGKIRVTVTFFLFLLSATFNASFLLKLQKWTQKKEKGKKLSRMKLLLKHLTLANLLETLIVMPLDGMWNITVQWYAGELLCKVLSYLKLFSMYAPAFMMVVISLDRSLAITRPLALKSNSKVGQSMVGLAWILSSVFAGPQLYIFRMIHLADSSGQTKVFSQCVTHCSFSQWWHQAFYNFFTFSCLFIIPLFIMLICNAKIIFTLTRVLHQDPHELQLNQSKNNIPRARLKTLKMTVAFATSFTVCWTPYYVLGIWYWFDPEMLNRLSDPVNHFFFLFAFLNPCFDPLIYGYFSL

[4] = target: T2, Gonadotropin-releasing hormone receptor (Rattus norvegicus, UniProt P30969); experiment: Antagonist activity at rat GnRH receptor expressed in CHO-K1 cells assessed as inhibition of LHRH-induced response preincubated for 20 mins followed by LHRH addition and measured after 60 mins by TR-FRET assay; assay type: cell-based
T2 sequence (P30969 whole entry): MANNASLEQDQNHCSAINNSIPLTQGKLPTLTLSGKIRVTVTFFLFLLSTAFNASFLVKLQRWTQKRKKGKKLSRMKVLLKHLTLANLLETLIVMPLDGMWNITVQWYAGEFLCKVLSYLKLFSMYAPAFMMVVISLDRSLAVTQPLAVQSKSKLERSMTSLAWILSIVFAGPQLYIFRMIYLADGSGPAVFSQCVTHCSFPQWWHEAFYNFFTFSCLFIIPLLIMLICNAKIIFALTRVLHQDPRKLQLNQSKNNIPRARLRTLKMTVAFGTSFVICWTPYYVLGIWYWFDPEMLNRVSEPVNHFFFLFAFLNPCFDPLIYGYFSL
Procedure, shortened: (§1)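 Frozen rat-receptor cells: thawed, seeded overnight in serum-containing Ham's F12, Accutase-harvested, resuspended in serum-free medium with IP1-d2, 1 h at 37 °C. 1.0 × 10^4 cells/well, 20 min compound preincubation at rt, then 1× EC80 LHRH or buserelin in HEPES stimulation buffer pH 7.4 for 60 min at 37 °C. Tb-anti-IP1 lysis (1:38), HTRF read 60 min later.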

[5] = target: T1, Gonadotropin-releasing hormone receptor; experiment: Antagonist activity at human GnRH receptor expressed in CHO-K1 cells assessed as inhibition of buserelin-induced response preincubated for 20 mins followed by buserelin addition and measured after 60 mins by TR-FRET assay; assay type: cell-based
[6] = Clearance in Wistar rat at 0.5 mg/kg, iv by LC-MS/MS analysis; assay type: ADME, organism-based; conditions: in vivo; for clearance: Wistar; for CL: 0.5 mg/kg
[7] = Intrinsic clearance in Han Wistar rat hepatocytes at 1 uM measured up to 90 mins by LC/MS/MS analysis; assay type: ADME, cell-based, Hepatocyte; conditions: for CLint scaled at 1 µM: Han Wistar, read-out: CLH (converted); for CLH: 1.5 h, 1 µM
[8] = Aqueous solubility of compound at pH 6.5 incubated for 24 hrs under shaking condition by HPLC-MS/MS analysis; assay type: physicochemical; conditions: aqueous solution
Procedure, shortened: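 Compound from 1 mM DMSO solution, pH 6.5 buffer added, shaken 24 h at rt. Filtered, dissolved compound quantified by HPLC-MS/MS.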

[9] = target: Voltage-gated inwardly rectifying potassium channel KCNH2 (Homo sapiens, UniProt Q12809); experiment: Inhibition of human ERG expressed in HEK293 cells assessed as reduction in channel inward tail current by whole cell voltage clamp assay; assay type: cell-based
Voltage-gated inwardly rectifying potassium channel KCNH2, sequence (Q12809 whole entry): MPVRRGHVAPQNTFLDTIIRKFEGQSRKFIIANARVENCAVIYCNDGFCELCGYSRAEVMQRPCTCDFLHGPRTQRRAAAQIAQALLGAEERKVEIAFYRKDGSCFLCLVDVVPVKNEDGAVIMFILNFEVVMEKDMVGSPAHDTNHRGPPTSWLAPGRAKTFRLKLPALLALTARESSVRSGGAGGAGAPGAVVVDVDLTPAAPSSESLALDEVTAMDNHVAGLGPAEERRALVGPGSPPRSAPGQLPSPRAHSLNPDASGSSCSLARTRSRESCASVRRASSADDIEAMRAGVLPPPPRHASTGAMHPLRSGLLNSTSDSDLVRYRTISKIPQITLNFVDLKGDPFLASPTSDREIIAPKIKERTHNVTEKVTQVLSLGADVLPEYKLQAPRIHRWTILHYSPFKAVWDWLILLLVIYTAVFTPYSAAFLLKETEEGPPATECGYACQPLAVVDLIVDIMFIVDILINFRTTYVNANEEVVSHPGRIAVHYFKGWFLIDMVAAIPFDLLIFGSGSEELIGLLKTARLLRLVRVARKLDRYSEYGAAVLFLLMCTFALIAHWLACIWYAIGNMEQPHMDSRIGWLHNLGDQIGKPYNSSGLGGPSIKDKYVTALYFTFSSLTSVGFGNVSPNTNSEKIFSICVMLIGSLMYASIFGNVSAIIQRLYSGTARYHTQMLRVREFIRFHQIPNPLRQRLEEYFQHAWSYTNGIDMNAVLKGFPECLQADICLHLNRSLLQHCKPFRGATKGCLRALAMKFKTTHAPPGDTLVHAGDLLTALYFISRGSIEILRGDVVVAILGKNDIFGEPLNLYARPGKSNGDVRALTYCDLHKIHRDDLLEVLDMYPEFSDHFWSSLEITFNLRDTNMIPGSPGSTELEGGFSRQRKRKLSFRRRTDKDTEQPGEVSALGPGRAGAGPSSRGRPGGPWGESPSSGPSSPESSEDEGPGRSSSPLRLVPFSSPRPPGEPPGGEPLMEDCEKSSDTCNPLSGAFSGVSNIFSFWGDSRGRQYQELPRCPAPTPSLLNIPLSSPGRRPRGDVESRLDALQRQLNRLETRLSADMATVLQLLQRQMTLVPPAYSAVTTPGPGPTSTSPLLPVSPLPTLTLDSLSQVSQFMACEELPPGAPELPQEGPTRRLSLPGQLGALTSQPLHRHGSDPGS

[10] = Lipophilicity, log D of the compound in pH 7.5 MeCN/H2O solution by reversed-phase HPLC analysis; assay type: physicochemical
Procedure, shortened: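 Indirect reversed-phase HPLC at pH 7.5, calibrated with n-alkan-2-ones C3–C16. Compounds applied as 0.67 mM DMSO stocks in MeCN/H2O (1:1).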

[11] = Oral bioavailability in Wistar rat at 2 mg/kg by LC-MS/MS analysis; assay type: ADME, organism-based; conditions: in vivo
Rattus norvegicus [12] = experiment: Suppression of ovariectomized-induced increase in plasma luteinizing hormone level in Wistar Han rat at 30 mg/kg, ip measured after 1 hr relative to control; assay type: functional
Procedure, shortened: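 Ovariectomized rats given a single intraperitoneal injection at 30 mg/kg. Plasma LH measured 1 h later and compared with vehicle-treated animals.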

[13] = target: T3, Gonadotropin-releasing hormone receptor (Homo sapiens) (UniProt P30968); experiment: Inhibition of Tag-lite green-labeled agonist binding to terbium fluorophore-labeled human N-terminal SNAP-tag GnRh receptor expressed in HEK293 cells assessed as association rate constant by TR-FRET assay; assay type: cell-based; conditions: filed as antagonist
T3 sequence (whole entry): T1 sequence (P30968 whole entry)
Procedure, shortened: (§2)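 Kinetic competition at rt: tracer at 10 nM final with compound, Tb-hGnRH-R cells injected in the reader. TR-FRET read at time zero and every 21 s. Baseline-subtracted traces fitted with the Motulsky–Mahan competitive kinetics model. At least two independent experiments, two replicates each.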

[14] = target: T1, Gonadotropin-releasing hormone receptor; experiment: Inhibition of Tag-lite green-labeled agonist binding to terbium fluorophore-labeled human N-terminal SNAP-tag GnRh receptor expressed in HEK293 cells assessed as dissociation constant by TR-FRET assay; assay type: cell-based
[15] = target: T1, Gonadotropin-releasing hormone receptor; experiment: Inhibition of Tag-lite green-labeled agonist binding to terbium fluorophore-labeled human N-terminal SNAP-tag GnRh receptor expressed in HEK293 cells assessed as equilibrium dissociation constant by TR-FRET assay; assay type: cell-based
Rattus norvegicus [16] = experiment: Suppression of ovariectomized-induced increase in plasma luteinizing hormone level in Wistar Han rat at 0.1 mg/kg, sc measured up to 24 hrs; assay type: functional, organism-based; conditions: time hrs <=24
[17] = target: T3, Gonadotropin-releasing hormone receptor (Homo sapiens); experiment: Inhibition of Tag-lite green-labeled agonist binding to terbium fluorophore-labeled human N-terminal SNAP-tag GnRh receptor expressed in HEK293 cells assessed as dissociation rate constant by TR-FRET assay; assay type: cell-based; conditions: filed as antagonist; procedure, shortened: as §2
[18] = target: T3, Gonadotropin-releasing hormone receptor (Homo sapiens); experiment: Inhibition of Tag-lite green-labeled agonist binding to terbium fluorophore-labeled human N-terminal SNAP-tag GnRh receptor expressed in HEK293 cells assessed as residence time by TR-FRET assay; assay type: cell-based; conditions: filed as antagonist; procedure, shortened: as §2
[19] = target: T2, Gonadotropin-releasing hormone receptor; experiment: Antagonist activity at rat GnRH receptor expressed in CHO-K1 cells assessed as inhibition of buserelin-induced response preincubated for 20 mins followed by buserelin addition and measured after 60 mins by TR-FRET assay; assay type: cell-based; procedure, shortened: as §1

O=C(NCc1ncccc1Cl)c1ccc2c(c1)C1(CCS(=O)(=O)CC1)C(C1CC1)N2S(=O)(=O)c1ccc(F)cc1 (stereo in doubt; 4a) [listing 1 of 2 here]
Activity (Rattus norvegicus [1]): Dose-dependent effect

CC1N(S(=O)(=O)c2ccc(F)cc2)c2ccc(C(=O)NCc3ccccc3Cl)cc2C12CCNCC2 (stereo in doubt)
half-life [2]: 8.1 h
IC50 [3]: 99 nM
IC50 ([4]; cho-k1): 27 nM
IC50 [5]: 172 nM
clearance [6]: 23.3 mL/min/kg
CLint scaled at 1 µM [7]: 33.3 mL/min/kg

CC1N(S(=O)(=O)c2ccc(F)cc2)c2ccc(C(=O)NCc3ccccc3Cl)cc2C12CCNCC2 (stereo in doubt; 3a)
solubility at 24 h [8]: 271 µg/mL (≈ 513 µM)
IC50 ([3]; cho-k1): 99 nM
IC50 [9]: 1100 nM
IC50 [4]: 27 nM
IC50 ([5]; cho-k1): 172 nM
chromatographic logD [10]: 2.8
bioavailability [11]: < 2%
Activity (Rattus norvegicus [12]): 74%

CC(=O)N1CCC2(CC1)c1cc(C(=O)NCc3ncccc3Cl)ccc1N(S(=O)(=O)c1ccc(F)cc1)C2C (single isomer, unassigned)
IC50 [3]: 53.5 nM
IC50 [5]: 35 nM
clearance [6]: 28.3 mL/min/kg
bioavailability [11]: 18%
CLint scaled at 1 µM [7]: 11.7 mL/min/kg

COc1ccc(S(=O)(=O)N2c3ccc(C(=O)NCc4ccccc4Cl)cc3C3(CCN(C(C)=O)CC3)C2C)cc1 (stereo in doubt; form 3)
IC50 [3]: 15 nM
IC50 [5]: 28 nM
CL [6]: 31.7 mL/min/kg
bioavailability [11]: 1.3%
CLH [7]: 20 mL/min/kg

CC(=O)N[C@H](Cc1ccc2ccccc2c1)C(=O)N[C@H](Cc1ccc(Cl)cc1)C(=O)N[C@H](Cc1cccnc1)C(=O)N[C@@H](CO)C(=O)N[C@@H](Cc1ccc(O)cc1)C(=O)N[C@H](CCCNC(N)=O)C(=O)N[C@@H](CC(C)C)C(=O)N[C@@H](CCCNC(=N)N)C(=O)N1CCC[C@H]1C(=O)N[C@H](C)C(N)=O [CETRORELIX] (Ac-[d2Nal][dPhe(4-Cl)][d3Pal]SY[dCit]LRP[dA]-NH2)
K [13]: 3.57 10^6/M/s
Kd [14]: 0.0017 nM
Kd [15]: 0.135 nM
Activity (Rattus norvegicus [16]): Active
K [17]: 1 10^-5/s
TIME [18]: 0.583 h

COc1ccc(S(=O)(=O)N2c3ccc(C(=O)NCc4ccccc4Cl)cc3C3(CCN(C(C)=O)CC3)C2C)cc1 (stereo in doubt; form 2)
half-life [2]: 0.82 h
IC50 [3]: 41 nM
IC50 [19]: 34 nM
IC50 [4]: 29 nM
IC50 [5]: 99 nM
CL [6]: 78.3 mL/min/kg
CLH [7]: 46.7 mL/min/kg

COc1cccc(-c2c(C)n(Cc3c(F)cccc3C(F)(F)F)c(=O)n(C[C@H](NCCCC(=O)O)c3ccccc3)c2=O)c1F [ELAGOLIX SODIUM]
K [13]: 2.06 10^5/M/s
Kd [14]: 3.21 nM
Kd [15]: 1.19 nM
K [17]: 3.3 10^-4/s
TIME [18]: 1.27 h

O=C(NCc1ncccc1Cl)c1ccc2c(c1)C1(CCS(=O)(=O)CC1)C(C1CC1)N2S(=O)(=O)c1ccc(F)cc1 (stereo in doubt; 4a) [listing 2 of 2 here]
IC50 [3]: 60 nM
ED50 (Rattus norvegicus [1]): 5.5 mg/kg
IC50 ([4]; cho-k1): 40 nM
chromatographic logD [10]: 3

COc1ccc(S(=O)(=O)N2c3ccc(C(=O)NCc4ccccc4Cl)cc3C(C)(C)C2C)cc1 (stereo in doubt; 1a)
IC50 [3]: 570 nM
IC50 [19]: 1100 nM
IC50 [4]: 730 nM
IC50 [5]: 1500 nM
chromatographic logD [10]: 3.8
CLint scaled at 1 µM [7]: 51.7 mL/min/kg

O=C(NCc1ncccc1Cl)c1ccc2c(c1)C1(CCS(=O)(=O)CC1)C(C1CC1)N2S(=O)(=O)c1ccc(F)cc1 (stereo in doubt)
half-life [2]: 2.1 h
IC50 [3]: 60 nM
IC50 [4]: 40 nM
clearance [6]: 30 mL/min/kg
bioavailability [11]: 27%
CLint scaled at 1 µM [7]: 4.17 mL/min/kg
